Data on 41 molecules can be found in BindingDB's records for doi:10.1021/acs.jmedchem.5b00085 (The Hong Kong Polytechnic University, 2015).

Data set [1] in a line: Modulation of P-gp (unknown origin) transfected in human MDA435/LCC6MDR cells assessed as reversible of paclitaxel resistance measured as IC50 for paclitaxel at 1 uM after 5 days by CellTiter 96 Aqueous assay.
Data set [2] concerns the target ATP-dependent translocase ABCB1 (Homo sapiens, UniProt P08183). The experiment in a line: Modulation of P-gp (unknown origin) transfected in human MDA435/LCC6MDR cells assessed as reversible of paclitaxel resistance measured as IC50 for paclitaxel at 10 uM after 5 days by CellTiter 96 Aqueous assay. In short, it runs like this:
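They were held 5 days at 37 °C and viability read by CellTiter 96 AQueous (MTS). […] RF = IC50 of PTX without modulator / IC50 with modulator.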

The nature of data set [3]: Modulation of P-gp (unknown origin) transfected in human MDA435/LCC6MDR cells assessed as reversing paclitaxel resistance measured as cell survival after 5 days by MTS assay.
A short description of data set [4]: Modulation of P-gp (unknown origin) transfected in human MDA435/LCC6MDR cells assessed as reversing vincristine resistance measured as cell survival after 5 days by MTS assay. In general terms: Tetrazolium dyes change colour on reduction, which living cells bring about.
A short description of data set [5]: Modulation of P-gp (unknown origin) transfected in human MDA435/LCC6MDR cells assessed as reversing vinblastine resistance measured as cell survival after 5 days by MTS assay.
A short description of data set [6]: Modulation of P-gp (unknown origin) transfected in human MDA435/LCC6MDR cells assessed as reversing doxorubicin resistance measured as cell survival after 5 days by MTS assay.
Data set [7] can be described thus: Modulation of BCRP (unknown origin) transfected in human HEK293/R2 cells assessed as potentiation of topotecan-induced cytotoxicity measured as topotecan IC50 at 1 uM after 5 days by MTS assay.
Data set [8] can be described thus: Modulation of MRP1 (unknown origin) transfected in human 2008/MRP1 cells assessed as potentiation of doxorubicin-induced cytotoxicity measured as doxorubicin IC50 at 1 uM after 5 days by MTS assay.

What is called IC50 is the concentration that gives 50% inhibition. Broadly, the EC50 is the midpoint of the concentration-response curve.

ATP-dependent translocase ABCB1, sequence (P08183 whole entry): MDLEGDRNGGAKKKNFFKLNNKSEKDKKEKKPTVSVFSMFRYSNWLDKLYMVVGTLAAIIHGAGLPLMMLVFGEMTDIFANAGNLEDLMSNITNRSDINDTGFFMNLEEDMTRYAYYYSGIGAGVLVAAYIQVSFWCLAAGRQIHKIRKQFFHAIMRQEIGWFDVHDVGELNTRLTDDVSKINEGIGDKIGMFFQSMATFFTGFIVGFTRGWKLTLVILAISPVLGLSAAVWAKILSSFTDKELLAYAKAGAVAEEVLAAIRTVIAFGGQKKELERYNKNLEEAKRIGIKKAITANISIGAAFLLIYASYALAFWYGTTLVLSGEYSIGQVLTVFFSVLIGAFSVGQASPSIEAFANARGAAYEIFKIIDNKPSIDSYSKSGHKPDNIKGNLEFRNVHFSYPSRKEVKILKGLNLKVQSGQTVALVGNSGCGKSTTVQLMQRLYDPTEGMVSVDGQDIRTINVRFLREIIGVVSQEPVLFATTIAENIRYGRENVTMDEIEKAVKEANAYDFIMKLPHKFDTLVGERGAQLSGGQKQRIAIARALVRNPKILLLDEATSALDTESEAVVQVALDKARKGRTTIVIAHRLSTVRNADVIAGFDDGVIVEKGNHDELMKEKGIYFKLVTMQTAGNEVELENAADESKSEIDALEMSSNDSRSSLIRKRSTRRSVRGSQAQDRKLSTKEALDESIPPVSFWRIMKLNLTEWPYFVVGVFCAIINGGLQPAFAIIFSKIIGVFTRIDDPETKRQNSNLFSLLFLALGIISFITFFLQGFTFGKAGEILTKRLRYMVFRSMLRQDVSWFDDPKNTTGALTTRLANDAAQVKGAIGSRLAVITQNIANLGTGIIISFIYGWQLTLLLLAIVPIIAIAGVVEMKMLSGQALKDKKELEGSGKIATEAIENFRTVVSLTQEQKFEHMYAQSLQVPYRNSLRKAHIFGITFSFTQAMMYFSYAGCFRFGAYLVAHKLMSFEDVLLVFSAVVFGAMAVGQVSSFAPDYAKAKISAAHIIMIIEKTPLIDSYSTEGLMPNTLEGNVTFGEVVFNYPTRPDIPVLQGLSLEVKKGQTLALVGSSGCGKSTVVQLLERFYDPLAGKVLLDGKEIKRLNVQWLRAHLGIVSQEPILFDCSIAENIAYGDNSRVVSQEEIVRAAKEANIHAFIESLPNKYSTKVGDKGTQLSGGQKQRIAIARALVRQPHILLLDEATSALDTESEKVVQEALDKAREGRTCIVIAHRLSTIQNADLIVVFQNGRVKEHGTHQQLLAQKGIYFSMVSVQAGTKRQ

With `CCOc1cc(C(=O)O[C@@H]2Cc3c(OC)cc(OC)cc3O[C@@H]2c2cc(OC)c(OC)c(OC)c2)cc(OCC)c1OCC`, in data set [1], the IC50 turned out to be 113 nM.

As to `COc1cc(OC)c2c(c1)O[C@H](c1cc(OC)c(OC)c(OC)c1)[C@H](OC(=O)c1ccc(F)c(NC(=O)c3ccc(F)c(NC(=O)c4ccc(OC)c(OC)c4)c3)c1)C2`, in data set [1], the IC50 is 14 nM.

On to `COc1cc(OC)c2c(c1)O[C@H](c1cc(OC)c(OC)c(OC)c1)[C@@H](OC(=O)c1ccc(OC)c(OC)c1)C2=O`, for which the IC50 in data set [1] stood at 37 nM.

On to `COc1cc(OC)c2c(c1)O[C@H](c1cc(OC)c(OC)c(OC)c1)[C@H](OC(=O)c1ccc(F)c(NC(=O)c3ccc(F)c(NC(=O)c4cc(OC)c(OC)c(OC)c4)c3)c1)C2`, for which the IC50 in data set [1] was 13 nM.

Consider `O=C(O[C@@H]1Cc2c(O)cc(O)cc2O[C@@H]1c1cc(O)c(O)c(O)c1)c1cc(O)c(O)c(O)c1` [(-)-Epigallocatechin-3-o-gallate], for which the “IC50” value came out at 123 nM in data set [2] and 124 nM in data set [1].

Consider `COc1cc(OC)c2c(c1)O[C@H](c1cc(OC)c(OC)c(OC)c1)[C@H](OC(=O)Cc1ccc(OC)c(OC)c1)C2`, for which the IC50 in data set [1] is 32 nM.

For the molecule `COc1cc(OC)c2c(c1)O[C@H](c1cc(OC)c(OC)c(OC)c1)[C@H](OC(=O)c1ccc(F)c(NC(C)=O)c1)C2`, in data set [1], the IC50 was 15 nM.

As to `COc1ccc(/C=C/C(=O)O[C@@H]2Cc3c(OC)cc(OC)cc3O[C@@H]2c2cc(OC)c(OC)c(OC)c2)cc1`, the IC50 in data set [1] came to 22 nM.

In the case of `COc1cc(OC)c2c(c1)O[C@H](c1cc(OC)c(OC)c(OC)c1)[C@@H](OC(=O)c1ccc(F)c(NC(=O)c3cc(OC)c(OC)c(OC)c3)c1)C2`, the EC50 stood at 140 nM in data set [3], 102 nM in data set [4], 108 nM in data set [5] and 107 nM in data set [6]. Also, the results for the IC50 in data set [7] and in data set [8] were 38 nM and 141 nM, respectively.

In the case of `COc1cc(OC)c2c(c1)O[C@H](c1cc(OC)c(OC)c(OC)c1)[C@H](OC(=O)/C=C/c1ccc(OC)c(OC)c1)C2`, the EC50 was found to be 157 nM in data set [3], 167 nM in data set [4], 123 nM in data set [5] and 160 nM in data set [6]. In data set [1], the IC50 came to 8.7 nM.

`COc1cc(OC)c2c(c1)O[C@H](c1cc(OC)c(OC)c(OC)c1)[C@@H](OC(=O)c1ccc(F)c(NC(=O)c3ccc(OC)c(OC)c3)c1)C2`: the EC50 in data set [3] came out at 171 nM; in data set [4], 147 nM; in data set [5], 173 nM; in data set [6], 208 nM. Further, the IC50 in data set [7] turned out to be 45 nM; in data set [8] it was 142 nM.

Take `COc1cc(OC)c2c(c1)O[C@H](c1cc(OC)c(OC)c(OC)c1)[C@@H](OC(=O)c1ccc(F)c(NC(=O)/C=C/c3cc(OC)c(OC)c(OC)c3)c1)C2=O`: in data set [1], the IC50 turned out to be 28 nM.

`COc1ccc(C(=O)O[C@@H]2Cc3c(OC)cc(OC)cc3O[C@@H]2c2cc(OC)c(OC)c(OC)c2)cc1`: the IC50 in data set [1] was 148 nM.

In the case of `COc1ccc(/C=C/C(=O)O[C@H]2C(=O)c3c(OC)cc(OC)cc3O[C@@H]2c2cc(OC)c(OC)c(OC)c2)cc1`, in data set [1], the IC50 turned out to be 41 nM.

`C=CCOc1cc(C(=O)O[C@H]2C(=O)c3c(OC)cc(OC)cc3O[C@@H]2c2cc(OC)c(OC)c(OC)c2)cc(OCC=C)c1OCC=C`: in data set [1], the concentration for half-maximal inhibition (IC50) was determined as 32 nM.

As to `COc1cc(OC)c2c(c1)O[C@H](c1cc(OC)c(OC)c(OC)c1)[C@@H](OC(=O)c1ccc(F)c(NC(=O)c3cc(OC)c(OC)c(OC)c3)c1)C2=O`, the IC50 in data set [1] stood at 37 nM.

As to `COc1cc(OC)c2c(c1)O[C@H](c1cc(OC)c(OC)c(OC)c1)[C@@H](OC(=O)c1cc(OC)c(OC)c(OC)c1)C2=O`, the IC50 in data set [1] worked out at 44 nM.

Consider `COc1cc(OC)c2c(c1)O[C@H](c1cc(OC)c(OC)c(OC)c1)[C@H](OC(=O)CCc1cc(OC)c(OC)c(OC)c1)C2`, for which the IC50 in data set [1] came out at 18 nM.

For the molecule `COc1cc(OC)c2c(c1)O[C@H](c1cc(OC)c(OC)c(OC)c1)[C@H](OC(=O)CCc1ccc(OC)c(OC)c1)C2`, the IC50 in data set [1] came to 19 nM.

Consider `COc1cc(OC)c2c(c1)O[C@H](c1cc(OC)c(OC)c(OC)c1)[C@H](OC(=O)c1cccc(F)c1)C2`, for which, in data set [1], the concentration for half-maximal inhibition (IC50) was 97 nM.

Take `COc1cc(OC)c2c(c1)O[C@H](c1cc(OC)c(OC)c(OC)c1)[C@@H](OC(=O)c1ccc(F)c(NC(=O)c3ccc(OC)c(OC)c3)c1)C2=O`: the IC50 in data set [1] came out at 9.4 nM.

As for `COc1cc(OC)c2c(c1)O[C@H](c1cc(OC)c(OC)c(OC)c1)[C@@H](OC(=O)c1ccc(F)c(NC(=O)/C=C/c3ccc(OC)c(OC)c3)c1)C2`, the EC50 in data set [3] was 280 nM. Besides, the IC50 in data set [1] turned out to be 6.6 nM.

Take `COc1cc(OC)c2c(c1)O[C@H](c1cc(OC)c(OC)c(OC)c1)[C@H](OC(=O)c1ccc(F)c(NC(=O)/C=C/c3cc(OC)c(OC)c(OC)c3)c1)C2`: the IC50 in data set [1] came to 6.2 nM.

As for `CC(=O)Oc1cc(OC(C)=O)c2c(c1)O[C@H](c1cc(OC(C)=O)c(OC(C)=O)c(OC(C)=O)c1)[C@H](OC(=O)c1cc(OC(C)=O)c(OC(C)=O)c(OC(C)=O)c1)C2`, in data set [1], the IC50 is 176 nM.

As for `COc1cc(OC)c2c(c1)O[C@H](c1cc(OC)c(OC)c(OC)c1)[C@H](OC(=O)c1ccc(F)cc1)C2`, the IC50 in data set [1] is 53 nM.

On to `COc1cc(OC)c2c(c1)O[C@H](c1cc(OC)c(OC)c(OC)c1)[C@H](OC(=O)c1ccc(F)c(NC(=O)c3cc(OC)c(OC)c(OC)c3)c1)C2`, for which the EC50 in data set [3] was found to be 214 nM. For the same molecule, the values for the IC50 in data set [7], in data set [8] and in data set [1] were 207 nM, 418 nM and 3.3 nM, respectively.

For `COc1cc(OC)c2c(c1)O[C@H](c1cc(OC)c(OC)c(OC)c1)[C@@H](OC(=O)c1ccc(F)c(NC(=O)/C=C/c3cc(OC)c(OC)c(OC)c3)c1)C2`, in data set [3], the EC50 was found to be 225 nM.

As to `COc1ccc(C(=O)O[C@H]2Cc3c(OC)cc(OC)cc3O[C@@H]2c2cc(OC)c(OC)c(OC)c2)cc1`, the half-inhibitory concentration (IC50) in data set [1] came out at 67 nM.

For `COc1cc(OC)c2c(c1)O[C@H](c1cc(OC)c(OC)c(OC)c1)[C@@H](OC(C)=O)C2=O`, in data set [1], the IC50 was 107 nM.

`C=CCOc1cc(C(=O)O[C@@H]2Cc3c(OC)cc(OC)cc3O[C@@H]2c2cc(OC)c(OC)c(OC)c2)cc(OCC=C)c1OCC=C`: the IC50 in data set [1] is 12 nM.

With `COc1cc(OC)c2c(c1)O[C@H](c1cc(OC)c(OC)c(OC)c1)[C@@H](OC(=O)c1ccc(OC)c(OC)c1)C2`, the IC50 in data set [1] was determined as 12 nM.

Consider `COc1cc(OC)c2c(c1)O[C@H](c1cc(OC)c(OC)c(OC)c1)[C@@H](O)C2`, for which the IC50 in data set [1] was 136 nM.

Turning to `COc1cc(OC)c2c(c1)O[C@H](c1cc(OC)c(OC)c(OC)c1)[C@H](OC(=O)c1ccc(OC)c(OC)c1)C2`, the IC50 in data set [1] is 20 nM.

Take `COc1cc(OC)c2c(c1)O[C@H](c1cc(OC)c(OC)c(OC)c1)[C@H](OC(=O)c1ccc(F)c(N(C)C)c1)C2`: the IC50 in data set [1] is 36 nM.

With `COc1ccc(/C=C/C(=O)O[C@H]2Cc3c(OC)cc(OC)cc3O[C@@H]2c2cc(OC)c(OC)c(OC)c2)cc1`, in data set [1], the IC50 was found to be 19 nM.

`COc1ccc(C(=O)O[C@H]2C(=O)c3c(OC)cc(OC)cc3O[C@@H]2c2cc(OC)c(OC)c(OC)c2)cc1`: the IC50 in data set [1] is 48 nM.

For `COc1ccc(CCC(=O)O[C@@H]2Cc3c(OC)cc(OC)cc3O[C@@H]2c2cc(OC)c(OC)c(OC)c2)cc1`, the IC50 in data set [1] is 40 nM.

As to `COc1cccc(C(=O)O[C@@H]2Cc3c(OC)cc(OC)cc3O[C@@H]2c2cc(OC)c(OC)c(OC)c2)c1`, the IC50 in data set [1] turned out to be 45 nM.

Regarding `COc1cc(OC)c2c(c1)O[C@H](c1cc(OC)c(OC)c(OC)c1)[C@H](OC(=O)/C=C/c1cc(OC)c(OC)c(OC)c1)C2`, the IC50 is 357 nM in data set [7] and 322 nM in data set [8].

In the case of `COc1cc(OC)c2c(c1)O[C@H](c1cc(OC)c(OC)c(OC)c1)[C@H](OC(=O)c1ccc(F)c(NC(=O)c3ccc(OC)c(OC)c3)c1)C2`, the EC50 in data set [3] stood at 159 nM; in data set [4], 181 nM; in data set [5], 193 nM; in data set [6], 139 nM. The half-maximal inhibitory concentration (IC50) in data set [7] came to 176 nM; in data set [8], 434 nM; in data set [1], 3 nM.

Regarding `COc1ccc(CC(=O)O[C@@H]2Cc3c(OC)cc(OC)cc3O[C@@H]2c2cc(OC)c(OC)c(OC)c2)cc1`, the IC50 in data set [1] was 34 nM.
